Results reported in publication PMC11568772 (Drug Design, Development and Therapy, 2024).

Experiments:
[1] = system: colorectal (HCT116) carcinoma cell line; assay: MTT cytotoxicity, HCT-116; format: cell-based; conditions: Homo sapiens, HCT-116, 24 h, read-out: IC50 HCT-116
[2] = system: hepatocellular (HePG2) carcinoma cell line; assay: MTT cytotoxicity, HePG-2; format: cell-based; conditions: Homo sapiens, HepG2, 24 h, read-out: IC50 HePG-2
[3] = system: human cervical (Hela) carcinoma cell line; assay: MTT cytotoxicity, Hela; format: cell-based; conditions: 24 h, read-out: IC50 Hela
Summary of the method: (§1)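 Cells were grown in medium with 10% FBS, penicillin/streptomycin, 37°C, 5% CO2, then seeded at 1.0×10^4 cells/well and held 48 h. Test compound was added at 1.56, 3.125, 6.25, 12.5, 25, 50 and 100, for 24 h. MTT (5 mg/mL stock) was added for 4 h, formazan dissolved in DMSO and A570 read. Viability was taken relative to untreated wells. IC50 came from a Boltzmann sigmoidal fit, in triplicate, mean ± SD.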

[4] = system: breast cancer (MCF-7) cell line; assay: MTT cytotoxicity, MCF-7; format: cell-based; conditions: Homo sapiens, MCF7, 24 h, read-out: IC50 MCF-7
Summary of the method: as §1

[5] = system: WI-38 normal fibroblast cells; assay: MTT cytotoxicity towards normal human cells WI-38; format: cell-based; conditions: WI-38, 24 h, read-out: IC50 WI-38
[6] = system: HCT-116, HePG-2, HeLa and MCF-7 cells; assay: MTT cytotoxicity summarised over the 4 cancer cell lines; format: cell-based; conditions: Homo sapiens, read-out: IC50 range of one compound over the cancer cell lines
Summary of the method: as §1

VEGFR-2 enzyme = VEGFR-2 enzyme (Homo sapiens, UniProt P35968); assay: VEGFR-2 kinase inhibitory assay; format: biochemical
VEGFR-2 enzyme, sequence (P35968 20-1356): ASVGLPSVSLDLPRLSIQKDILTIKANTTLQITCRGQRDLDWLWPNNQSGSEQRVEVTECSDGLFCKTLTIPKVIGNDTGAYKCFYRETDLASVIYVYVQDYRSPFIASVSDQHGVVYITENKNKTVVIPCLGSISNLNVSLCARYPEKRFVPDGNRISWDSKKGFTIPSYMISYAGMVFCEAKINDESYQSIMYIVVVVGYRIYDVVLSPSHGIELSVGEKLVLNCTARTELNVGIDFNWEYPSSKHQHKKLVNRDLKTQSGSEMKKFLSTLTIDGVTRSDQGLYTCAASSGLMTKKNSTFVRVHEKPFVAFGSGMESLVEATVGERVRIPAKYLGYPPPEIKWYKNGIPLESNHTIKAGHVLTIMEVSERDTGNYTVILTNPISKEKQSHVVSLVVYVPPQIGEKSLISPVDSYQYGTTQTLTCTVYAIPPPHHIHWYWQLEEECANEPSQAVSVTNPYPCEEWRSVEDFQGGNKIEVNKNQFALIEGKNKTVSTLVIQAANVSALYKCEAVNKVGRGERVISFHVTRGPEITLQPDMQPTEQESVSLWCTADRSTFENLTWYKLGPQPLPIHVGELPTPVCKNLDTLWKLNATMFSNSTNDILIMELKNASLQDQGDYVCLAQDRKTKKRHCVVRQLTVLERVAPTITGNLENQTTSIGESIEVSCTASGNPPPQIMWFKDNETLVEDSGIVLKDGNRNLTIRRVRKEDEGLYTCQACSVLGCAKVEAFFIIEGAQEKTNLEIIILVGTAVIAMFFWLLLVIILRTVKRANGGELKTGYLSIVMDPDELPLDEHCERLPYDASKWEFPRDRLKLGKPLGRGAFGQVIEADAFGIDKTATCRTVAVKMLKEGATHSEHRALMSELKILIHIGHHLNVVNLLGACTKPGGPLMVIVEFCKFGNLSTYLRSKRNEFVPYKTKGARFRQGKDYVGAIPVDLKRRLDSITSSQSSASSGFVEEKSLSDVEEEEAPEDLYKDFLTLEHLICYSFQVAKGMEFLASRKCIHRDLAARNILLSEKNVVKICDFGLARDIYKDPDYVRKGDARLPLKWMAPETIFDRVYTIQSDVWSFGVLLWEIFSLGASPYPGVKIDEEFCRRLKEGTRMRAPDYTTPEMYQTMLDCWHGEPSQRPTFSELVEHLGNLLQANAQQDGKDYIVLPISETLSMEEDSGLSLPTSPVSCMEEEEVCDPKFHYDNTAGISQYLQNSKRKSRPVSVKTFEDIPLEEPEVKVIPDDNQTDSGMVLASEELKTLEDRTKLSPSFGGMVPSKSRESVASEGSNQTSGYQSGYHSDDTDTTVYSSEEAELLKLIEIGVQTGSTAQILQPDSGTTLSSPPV

| IC50 (VEGFR-2 enzyme) [µM] | % Inhibition 1 μM (VEGFR-2 enzyme; VEGFR-2 enzyme, 1 μM) [%] | % Inhibition 100 μM (VEGFR-2 enzyme; VEGFR-2 enzyme, 100 μM) [%] | inhibition at 0.01 µM (VEGFR-2 enzyme; read-out: % Inhibition 0.01 μM, VEGFR-2 enzyme, 0.01 μM) [%] | inhibition at 0.1 µM (VEGFR-2 enzyme; read-out: % Inhibition 0.1 μM, VEGFR-2 enzyme, 0.1 μM) [%] | inhibition at 10 µM (VEGFR-2 enzyme; read-out: % Inhibition 10 μM, VEGFR-2 enzyme, 10 μM) [%] | SMILES | IC50 [1] [µM] | IC50 [2] [µM] | IC50 [3] [µM] | IC50 [4] [µM] | IC50 [5] [µM] | IC50 [6] [µM] |
| --- | --- | --- | --- | --- | --- | --- | --- | --- | --- | --- | --- | --- |
|  |  |  |  |  |  | COc1ccc(NC(=O)NCCSc2nc3ccccc3c(=O)n2-c2ccccc2)cc1 [Compound 5a, 1-(4-Methoxyphenyl)-3-(2-((4-Oxo-3-Phenyl-3,4-Dihydroquinazolin-2-Yl)thio)ethyl)urea] | 62.7 ± 3.6 | 81.3 ± 4.3 | 83.4 ± 4.4 | 79.5 ± 3.9 | 29.4 ± 2.1 | 62.7 to 83.4 |
|  |  |  |  |  |  | O=C(NCCSc1nc2cc(Cl)ccc2c(=O)n1-c1ccccc1)NCCc1ccc(Cl)cc1 [Compound 5r, 1-(2-((7-Chloro-4-Oxo-3-Phenyl-3,4-Dihydroquinazolin-2-Yl)thio)ethyl)-3-(4-Chlorophenethyl)urea] | 13.2 ± 1.1 | 17.7 ± 1.4 | 22.4 ± 1.7 | 10.7 ± 0.9 | 74.2 ± 4.1 | 10.7 to 22.4 |
|  |  |  |  |  |  | O=C(NCCSc1nc2ccccc2c(=O)n1-c1ccccc1)NCc1ccc(Cl)cc1 [Compound 5g, 1-(4-Chlorobenzyl)-3-(2-((4-Oxo-3-Phenyl-3,4-Dihydroquinazolin-2-Yl)thio)ethyl)urea] | 35.3 ± 2.6 | 47.2 ± 3.1 | 53.7 ± 3.1 | 39.6 ± 2.6 | 86 ± 4.8 | 35.3 to 53.7 |
|  |  |  |  |  |  | COc1ccc(CNC(=O)NCCSc2nc3cc(Cl)ccc3c(=O)n2-c2ccccc2)cc1 [Compound 5o, 1-(2-((7-Chloro-4-Oxo-3-Phenyl-3,4-Dihydroquinazolin-2-Yl)thio)ethyl)-3-(4-Methoxybenzyl)urea] | 69.3 ± 3.9 | 84.3 ± 4.6 | 90.2 ± 4.8 | 86.5 ± 4.2 | 35.9 ± 2.3 | 69.3 to 90.2 |
|  |  |  |  |  |  | O=C(NCCSc1nc2ccccc2c(=O)n1-c1ccccc1)NCCc1ccc(Cl)cc1 [Compound 5i, 1-(4-Chlorophenethyl)-3-(2-((4-Oxo-3-Phenyl-3,4-Dihydroquinazolin-2-Yl)thio)ethyl)urea] | 39.1 ± 2.7 | 49.8 ± 3.2 | 58.3 ± 3.3 | 43.1 ± 2.8 | > 100 | 39.1 to 58.3 |
|  |  |  |  |  |  | O=C(NCCSc1nc2cc(Cl)ccc2c(=O)n1-c1ccccc1)NCc1ccccc1 [Compound 5n, 1-Benzyl-3-(2-((7-Chloro-4-Oxo-3-Phenyl-3,4-Dihydroquinazolin-2-Yl)thio)ethyl)urea] | 44.2 ± 2.8 | 52.4 ± 3.4 | 61.5 ± 3.7 | 48.7 ± 3 | 73.6 ± 3.9 |  |
|  |  |  |  |  |  | O=C(NCCSc1nc2cc(Cl)ccc2c(=O)n1-c1ccccc1)Nc1ccc(Cl)cc1 [Compound 5k, 1-(2-((7-Chloro-4-Oxo-3-Phenyl-3,4-Dihydroquinazolin-2-Yl)thio)ethyl)-3-(4-Chlorophenyl)urea] | 23.4 ± 2.1 | 40.9 ± 2.6 | 38 ± 2.5 | 32.9 ± 2.3 | > 100 | 23.4 to 40.9 |
|  |  |  |  |  |  | O=C(NCCSc1nc2ccccc2c(=O)n1-c1ccccc1)NCc1ccccc1 [Compound 5e, 1-Benzyl-3-(2-((4-Oxo-3-Phenyl-3,4-Dihydroquinazolin-2-Yl)thio)ethyl)urea] | 54.9 ± 3.3 | 65.7 ± 3.8 | 75.3 ± 4.2 | 72.8 ± 3.6 | > 100 |  |
|  |  |  |  |  |  | O=C(NCCSc1nc2cc(Cl)ccc2c(=O)n1-c1ccccc1)Nc1ccc(Br)cc1 [Compound 5l, 1-(4-Bromophenyl)-3-(2-((7-Chloro-4-Oxo-3-Phenyl-3,4-Dihydroquinazolin-2-Yl)thio)ethyl)urea] | 28.6 ± 2.3 | 44.7 ± 2.9 | 49.4 ± 2.9 | 37.2 ± 2.5 | > 100 | 28.6 to 49.4 |
| 0.215 | 65.78 | 93.07 | 25.3 | 40.1 | 86.1 | O=C(NCCSc1nc2ccccc2c(=O)n1-c1ccccc1)NCCc1ccccc1 [Compound 5h, 1-(2-((4-Oxo-3-Phenyl-3,4-Dihydroquinazolin-2-Yl)thio)ethyl)-3-Phenethylurea] | 5.89 ± 0.3 | 6.74 ± 0.5 | 11.6 ± 0.9 | 13.9 ± 1.1 | 41.1 ± 2.6 |  |
